≈ marks a conversion by molar mass, not a printed value.
Tests used:
Type in all cases: functional
[1] = system: Staphylococcus aureus; assay: Antibacterial activity against methicillin-resistant Staphylococcus aureus ATCC 43300 by broth microdilution method
How it was run: (§1)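 MIC by standard NCCLS broth microdilution against resistant S. aureus strains, reported in µg/mL. Clarithromycin and azithromycin were run alongside as references.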

[2] = system: Staphylococcus aureus; assay: Antibacterial activity against penicillin-resistant Staphylococcus aureus ATCC 31007 by broth microdilution method; how it was run: as §1
[3] = system: Streptococcus pneumoniae; assay: Antibacterial activity against erythromycin-resistant Streptococcus pneumoniae B1 by broth microdilution method
How it was run: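 MIC by standard NCCLS broth microdilution, reported in µg/mL. The strain expresses the ermB gene. Clarithromycin and azithromycin were run alongside as references.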

[4] = system: Streptococcus pneumoniae; assay: Antibacterial activity against erythromycin-resistant Streptococcus pneumoniae AB11 by broth microdilution method
How it was run: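 MIC by standard NCCLS broth microdilution, reported in µg/mL. The strain expresses the ermB and mefA genes. Clarithromycin and azithromycin were run alongside as references.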

[5] = system: Streptococcus pyogenes; assay: Antibacterial activity against erythromycin-resistant Streptococcus pyogenes R1 by broth microdilution method
How it was run: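 MIC by standard NCCLS broth microdilution, reported in µg/mL. The strain is a clinically isolated erythromycin-resistant strain. Clarithromycin and azithromycin were run alongside as references.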

[6] = system: Pseudomonas aeruginosa; assay: Antibacterial activity against penicillin-susceptible Pseudomonas aeruginosa ATCC 27853 by broth microdilution method
How it was run: (§2)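 MIC determined by standard broth microdilution per NCCLS recommendations, read as minimal inhibitory concentration in µg/mL. Standard ATCC strains tested alongside the other panel strains, with clarithromycin and azithromycin as reference agents.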

[7] = system: Staphylococcus aureus; assay: Antibacterial activity against erythromycin-susceptible Staphylococcus aureus ATCC 25923 by broth microdilution method; how it was run: as §2
[8] = system: Bacillus subtilis; assay: Antibacterial activity against penicillin-susceptible Bacillus subtilis ATCC9372 by broth microdilution method; how it was run: as §2

With `CO[C@]1(C)C[C@@H](C)[C@H](OC(=O)c2cccc(C)c2)[C@H](C)CN(C)CCOC(=O)[C@H](C)C(=O)[C@H](C)[C@H]1O[C@@H]1O[C@H](C)C[C@H](N(C)C)[C@H]1OC(=O)c1cccc(C)c1` the MIC [1] was > 256 µg/mL, the MIC [2] was > 256 µg/mL and the MIC [3] was > 256 µg/mL. The MIC [4] was > 256 µg/mL, the MIC [5] was > 256 µg/mL and the MIC [6] was > 128 µg/mL. For the same compound, the MIC [7] was 128 µg/mL (≈ 164 µM) and the MIC [8] was > 128 µg/mL.

With `CC[C@H]1OC(=O)[C@H](C)[C@@H](O[C@H]2C[C@@](C)(OC)[C@@H](O)[C@H](C)O2)[C@H](C)[C@@H](O[C@@H]2O[C@H](C)C[C@H](N(C)C)[C@H]2O)[C@](C)(OC)C[C@@H](C)C(=O)[C@H](C)[C@@H](O)[C@]1(C)O` [CLARITHROMYCIN] the MIC [1] was > 256 µg/mL, the MIC [2] was > 256 µg/mL and the MIC [3] was > 256 µg/mL. It also gave an MIC [4] of 256 µg/mL (≈ 342 µM), an MIC [5] of 256 µg/mL (≈ 342 µM) and an MIC [6] of 16 µg/mL (≈ 21.4 µM). The MIC [7] was ≤ 0.25 µg/mL and the MIC [8] was ≤ 0.25 µg/mL.

For `CCCc1ccc(C(=O)O[C@@H]2[C@H](C)CN(C)CCOC(=O)[C@H](C)C(=O)[C@H](C)[C@@H](O[C@@H]3O[C@H](C)C[C@H](N(C)C)[C@H]3OC(=O)c3ccc(CCC)cc3)[C@](C)(OC)C[C@H]2C)cc1`, the MIC [1] was > 256 µg/mL, the MIC [2] was > 256 µg/mL and the MIC [3] was > 256 µg/mL. For the same compound, the MIC [4] was > 256 µg/mL, the MIC [5] was > 256 µg/mL and the MIC [6] was > 128 µg/mL. For the same compound, the MIC [7] was 64 µg/mL (≈ 76.5 µM) and the MIC [8] was > 128 µg/mL.

With `CO[C@]1(C)C[C@@H](C)[C@H](OC(=O)c2ccc(F)cc2)[C@H](C)CN(C)CCOC(=O)[C@H](C)C(=O)[C@H](C)[C@H]1O[C@@H]1O[C@H](C)C[C@H](N(C)C)[C@H]1OC(=O)c1ccc(F)cc1` the MIC [1] was > 256 µg/mL, the MIC [2] was > 256 µg/mL and the MIC [3] was > 256 µg/mL. For the same compound, the MIC [4] was > 256 µg/mL, the MIC [5] was > 256 µg/mL and the MIC [6] was > 128 µg/mL. For the same compound, the MIC [7] was 128 µg/mL (≈ 162 µM) and the MIC [8] was > 128 µg/mL.

In the case of `CO[C@]1(C)C[C@@H](C)[C@H](OC(=O)c2cccc(F)c2)[C@H](C)CN(C)CCOC(=O)[C@H](C)C(=O)[C@H](C)[C@H]1O[C@@H]1O[C@H](C)C[C@H](N(C)C)[C@H]1OC(=O)c1cccc(F)c1`, the MIC [1] is reported as > 256 µg/mL, the MIC [2] is reported as > 256 µg/mL and the MIC [3] is reported as > 256 µg/mL. The MIC [4] was > 256 µg/mL, the MIC [5] was > 256 µg/mL and the MIC [6] was > 128 µg/mL. The MIC [7] was 128 µg/mL (≈ 162 µM) and the MIC [8] was > 128 µg/mL.

`CO[C@]1(C)C[C@@H](C)[C@H](OC(=O)c2ccc(Br)cc2)[C@H](C)CN(C)CCOC(=O)[C@H](C)C(=O)[C@H](C)[C@H]1O[C@@H]1O[C@H](C)C[C@H](N(C)C)[C@H]1OC(=O)c1ccc(Br)cc1` was tested, and the MIC [1] was > 256 µg/mL, the MIC [2] was > 256 µg/mL and the MIC [3] was > 256 µg/mL. For the same compound, the MIC [4] was > 256 µg/mL, the MIC [5] was > 256 µg/mL and the MIC [6] was > 128 µg/mL. The MIC [7] was 128 µg/mL (≈ 141 µM) and the MIC [8] was > 128 µg/mL.

`CO[C@]1(C)C[C@@H](C)[C@H](OC(=O)c2cccc(Cl)c2)[C@H](C)CN(C)CCOC(=O)[C@H](C)C(=O)[C@H](C)[C@H]1O[C@@H]1O[C@H](C)C[C@H](N(C)C)[C@H]1OC(=O)c1cccc(Cl)c1` was tested, and the MIC [1] was > 256 µg/mL, the MIC [2] was > 256 µg/mL and the MIC [3] was > 256 µg/mL. For the same compound, the MIC [4] was > 256 µg/mL, the MIC [5] was > 256 µg/mL and the MIC [6] was > 128 µg/mL. The MIC [7] was 64 µg/mL (≈ 77.9 µM) and the MIC [8] was > 128 µg/mL.

With `CO[C@]1(C)C[C@@H](C)[C@H](OC(=O)c2ccccc2Br)[C@H](C)CN(C)CCOC(=O)[C@H](C)C(=O)[C@H](C)[C@H]1O[C@@H]1O[C@H](C)C[C@H](N(C)C)[C@H]1OC(=O)c1ccccc1Br` the MIC [1] was > 256 µg/mL, the MIC [2] was > 256 µg/mL and the MIC [3] was > 256 µg/mL. The MIC [4] was > 256 µg/mL, the MIC [5] was > 256 µg/mL and the MIC [6] was > 128 µg/mL. The MIC [7] was 128 µg/mL (≈ 141 µM) and the MIC [8] was > 128 µg/mL.

For `CO[C@]1(C)C[C@@H](C)[C@H](OC(=O)c2ccc([N+](=O)[O-])cc2)[C@H](C)CN(C)CCOC(=O)[C@H](C)C(=O)[C@H](C)[C@H]1O[C@@H]1O[C@H](C)C[C@H](N(C)C)[C@H]1OC(=O)c1ccc([N+](=O)[O-])cc1`, the MIC [1] was > 256 µg/mL, the MIC [2] was > 256 µg/mL and the MIC [3] was > 256 µg/mL. For the same compound, the MIC [4] was > 256 µg/mL, the MIC [5] was > 256 µg/mL and the MIC [6] was > 128 µg/mL. For the same compound, the MIC [7] was 64 µg/mL (≈ 75.9 µM) and the MIC [8] was > 128 µg/mL.

`CO[C@]1(C)C[C@@H](C)[C@H](OC(=O)c2cccc(Br)c2)[C@H](C)CN(C)CCOC(=O)[C@H](C)C(=O)[C@H](C)[C@H]1O[C@@H]1O[C@H](C)C[C@H](N(C)C)[C@H]1OC(=O)c1cccc(Br)c1` was tested, and the MIC [1] was > 256 µg/mL, the MIC [2] was > 256 µg/mL and the MIC [3] was > 256 µg/mL. The MIC [4] was > 256 µg/mL, the MIC [5] was > 256 µg/mL and the MIC [6] was > 128 µg/mL. The MIC [7] was 64 µg/mL (≈ 70.3 µM) and the MIC [8] was > 128 µg/mL.

For `CO[C@]1(C)C[C@@H](C)[C@H](OC(=O)c2cc(Cl)cc(Cl)c2)[C@H](C)CN(C)CCOC(=O)[C@H](C)C(=O)[C@H](C)[C@H]1O[C@@H]1O[C@H](C)C[C@H](N(C)C)[C@H]1OC(=O)c1cc(Cl)cc(Cl)c1`, the MIC [1] was > 256 µg/mL, the MIC [2] was > 256 µg/mL and the MIC [3] was > 256 µg/mL. The MIC [4] was > 256 µg/mL, the MIC [5] was > 256 µg/mL and the MIC [6] was > 128 µg/mL. For the same compound, the MIC [7] was 128 µg/mL (≈ 144 µM) and the MIC [8] was > 128 µg/mL.

In the case of `CC[C@H]1OC(=O)[C@H](C)[C@@H](O[C@H]2C[C@@](C)(OC)[C@@H](O)[C@H](C)O2)[C@H](C)[C@@H](O[C@@H]2O[C@H](C)C[C@H](N(C)C)[C@H]2O)[C@](C)(O)C[C@@H](C)CN(C)[C@H](C)[C@@H](O)[C@]1(C)O` [AZITHROMYCIN], the MIC [1] is reported as > 256 µg/mL, the MIC [2] is reported as > 256 µg/mL and the MIC [3] is reported as > 256 µg/mL. The MIC [4] was 128 µg/mL (≈ 171 µM), the MIC [5] was 256 µg/mL (≈ 342 µM) and the MIC [6] was 32 µg/mL (≈ 42.7 µM). The MIC [7] was ≤ 0.25 µg/mL and the MIC [8] was ≤ 0.25 µg/mL.

In the case of `COc1cccc(C(=O)O[C@@H]2[C@H](C)CN(C)CCOC(=O)[C@H](C)C(=O)[C@H](C)[C@@H](O[C@@H]3O[C@H](C)C[C@H](N(C)C)[C@H]3OC(=O)c3cccc(OC)c3)[C@](C)(OC)C[C@H]2C)c1`, the MIC [1] is reported as > 256 µg/mL, the MIC [2] is reported as > 256 µg/mL and the MIC [3] is reported as > 256 µg/mL. For the same compound, the MIC [4] was > 256 µg/mL, the MIC [5] was > 256 µg/mL and the MIC [6] was > 128 µg/mL. The MIC [7] was 128 µg/mL (≈ 157 µM) and the MIC [8] was > 128 µg/mL.

With `CCOc1ccc(C(=O)O[C@@H]2[C@H](C)CN(C)CCOC(=O)[C@H](C)C(=O)[C@H](C)[C@@H](O[C@@H]3O[C@H](C)C[C@H](N(C)C)[C@H]3OC(=O)c3ccc(OCC)cc3)[C@](C)(OC)C[C@H]2C)cc1` the MIC [1] was > 256 µg/mL, the MIC [2] was > 256 µg/mL and the MIC [3] was > 256 µg/mL. The MIC [4] was > 256 µg/mL, the MIC [5] was > 256 µg/mL and the MIC [6] was > 128 µg/mL. The MIC [7] was 128 µg/mL (≈ 152 µM) and the MIC [8] was > 128 µg/mL.

In the case of `COc1ccc(C(=O)O[C@@H]2[C@H](C)CN(C)CCOC(=O)[C@H](C)C(=O)[C@H](C)[C@@H](O[C@@H]3O[C@H](C)C[C@H](N(C)C)[C@H]3OC(=O)c3ccc(OC)cc3)[C@](C)(OC)C[C@H]2C)cc1`, the MIC [1] is reported as > 256 µg/mL, the MIC [2] is reported as > 256 µg/mL and the MIC [3] is reported as > 256 µg/mL. For the same compound, the MIC [4] was > 256 µg/mL, the MIC [5] was > 256 µg/mL and the MIC [6] was > 128 µg/mL. For the same compound, the MIC [7] was 64 µg/mL (≈ 78.7 µM) and the MIC [8] was > 128 µg/mL.

`CO[C@]1(C)C[C@@H](C)[C@H](OC(=O)c2ccc(C(F)(F)F)cc2)[C@H](C)CN(C)CCOC(=O)[C@H](C)C(=O)[C@H](C)[C@H]1O[C@@H]1O[C@H](C)C[C@H](N(C)C)[C@H]1OC(=O)c1ccc(C(F)(F)F)cc1` was tested, and the MIC [1] was > 256 µg/mL, the MIC [2] was > 256 µg/mL and the MIC [3] was > 256 µg/mL. For the same compound, the MIC [4] was > 256 µg/mL, the MIC [5] was > 256 µg/mL and the MIC [6] was > 128 µg/mL. The MIC [7] was 64 µg/mL (≈ 72 µM) and the MIC [8] was > 128 µg/mL.

Reference: ChEMBL document CHEMBL4811269, “Design, synthesis and antibacterial evaluation of novel C-11, C-9 or C-2'-substituted 3-O-descladinosyl-3-ketoclarithromycin derivatives” (Bioorg Med Chem Lett, 2021)
